Test results published in article PMC3220747 (ACS chemical biology, 2011).
“Also recorded” adds a separate entry of the source. Where two headings read alike, the source gives them in different places.

Assays:
[1] = molecular target: uPAR·uPA interaction (uPAR binding to uPAATF) (Homo sapiens, UniProt Q03405); experiment: Microtiter-based ELISA, uPAR binding to immobilized uPAATF; conditions: for activity in the ELISA at single concentration: 50 μM; for concentration-dependent inhibition of uPAR binding to uPAATF (ELISA): serial dilutions
In short: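 Microtiter wells coated with uPAATF (purified by SP Sepharose […] exchange). Blocking used a 1:1 mix of Superblock in PBS with 0.04 M NaH₂PO₄/0.3 M NaCl buffer. uPAR binding was tested against serial dilutions of test compound. After incubation and washes, bound uPAR was detected with biotinylated antibody uPA1310 in 1% BSA/PBS for 1–2 h.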

[2] = molecular target: uPAR·uPA interaction (suPAR277 and uPAATF) (Homo sapiens, UniProt Q03405); experiment: Surface plasmon resonance; assay type: binding; conditions: for SPR response with increasing concentration of compound: 5 to 100 μM
In short: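 uPA amino-terminal fragment was amine-coupled to a CM5 chip at about 100 RU. Soluble uPAR (residues 1–277, expressed in Drosophila S2 cells) was injected with or without test compound (5–100 μM final, 5% DMSO) in HBS-EP plus 5% DMSO. Flow was 20 μL min⁻¹, with 180 s association and 90 s dissociation, and 5 mM HCl regeneration. DMSO-only protein controls were interleaved. IC50 was estimated from the plots.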

MDA-MB-231 cells [3] = experiment: Cytotoxicity / cell proliferation; assay type: cell-based, human
In short: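 MDA-MB-231 cells were exposed to test compound at the same concentrations and for the same incubation time as the transwell motility assay. MTT was added 2 h before measurement.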

MDA-MB-231 cells [4] = experiment: Invasion assay; assay type: cell-based, human; conditions: for number of cells able to invade through the membrane: MDA-MB-231, increasing concentration
In short: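 Insert undersides were coated overnight at 4°C with 30 ng μl⁻¹ fibronectin, and filters were equilibrated 2 h in serum-free medium. Cells serum-starved 4 h were seeded at 5×10⁴ in 0.1% FBS medium with compound in the upper chamber, with 10% FBS medium plus compound or DMSO below. After 16 h at 37°C, 5% CO₂, filters were methanol-fixed and hematoxylin-stained. Invaded cells were counted in ten 200× fields.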

MDA-MB-231 cells [5] = experiment: Wound healing assay; assay type: cell-based, human; conditions: MDA-MB-231, 16 h
In short: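 Confluent MDA-MB-231 monolayers were scratched with a pipette tip, washed, and cultured in complete medium containing test compound. The gap between wound edges was measured in three random regions immediately after wounding and at 16 h.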

uPAR [6] = molecular target: T1, uPAR (Homo sapiens, UniProt Q03405); experiment: Direct binding of IPR-456 to uPAR by FP; conditions: 10 μM GFD
uPAR [7] = molecular target: T1, uPAR; experiment: Fluorescence polarization; assay type: binding
[8] = molecular target: uPA binding to uPAR of MDA-MB-231 tumor cells (Homo sapiens, UniProt Q03405); experiment: Immunofluorescence imaging of cell surface uPA and uPAR; assay type: cell-based
MDA-MB-231 cells [9] = experiment: Transwell; assay type: cell-based, human
In short: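 Wells were fibronectin-coated (30 ng μL⁻¹, 4°C overnight). Cells serum-starved 4 h were seeded at 5×10⁴ in 0.1% FBS medium with compound or DMSO in the upper chamber, with 10% FBS RPMI-1640 plus compound or 1% DMSO below, for 8 h at 37°C. Non-migrated cells were scraped off; filters were methanol-fixed 30 min and hematoxylin-stained 1 h. Cells in ten 200× fields were counted and averaged over three independent experiments.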

[10] = system: MDA-MB-231 cells lacking uPAR; experiment: Invasion assay with siRNA knockdown of uPAR; assay type: cell-based, human; conditions: MDA-MB-231 with siRNA knockdown of uPAR
In short: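 Cells were transfected with uPAR siRNA, control siRNA or transfection reagent alone. After 48 h, knockdown was checked by immunoblot: 20 µg lysate on 12% SDS-PAGE, anti-uPAR probe, actin as loading control. Invasion without or with test compound then used fibronectin-coated transwells, with 0.1% FBS medium above and 10% FBS below, for 16 h at 37°C. Invaded cells were counted.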

MDA-MB-231 cells [11] = experiment: Adhesion assay; assay type: cell-based, human
In short: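 Wells coated overnight at 4°C with fibronectin (15 ng μl⁻¹) or vitronectin, then blocked 1 h with 0.5% BSA/PBS. Cells were serum-starved 3 h, trypsinized, and held at 2.5×10⁵ cells ml⁻¹ in 0.1% FBS DMEM with test compound or DMSO for 90 min at 37°C. After three PBS washes, remaining adherent cells were quantified by MTT.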

[12] = read-out: IC50, inhibition of uPAATF binding to uPAR (ELISA)

Sequence of uPA binding to uPAR of MDA-MB-231 tumor cells (Q03405 23-305 limits assumed): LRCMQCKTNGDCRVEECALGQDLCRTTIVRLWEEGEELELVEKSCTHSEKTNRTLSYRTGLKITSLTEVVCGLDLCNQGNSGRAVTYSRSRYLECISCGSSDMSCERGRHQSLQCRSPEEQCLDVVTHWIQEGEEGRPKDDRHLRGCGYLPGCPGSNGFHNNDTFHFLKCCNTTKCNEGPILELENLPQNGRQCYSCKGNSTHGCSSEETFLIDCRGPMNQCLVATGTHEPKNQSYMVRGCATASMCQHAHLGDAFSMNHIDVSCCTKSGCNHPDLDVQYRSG
Sequence of uPAR·uPA interaction (suPAR277 and uPAATF) (Q03405 23-299): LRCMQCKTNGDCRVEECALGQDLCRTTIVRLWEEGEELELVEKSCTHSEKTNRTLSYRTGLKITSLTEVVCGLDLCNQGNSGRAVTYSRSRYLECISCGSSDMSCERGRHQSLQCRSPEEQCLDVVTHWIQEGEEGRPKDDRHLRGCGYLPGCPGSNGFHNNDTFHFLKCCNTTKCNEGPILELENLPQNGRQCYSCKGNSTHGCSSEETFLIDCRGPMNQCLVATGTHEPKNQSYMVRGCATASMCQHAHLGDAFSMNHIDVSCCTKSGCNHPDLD
T1 sequence (Q03405 23-299): as above
Sequence of uPAR·uPA interaction (uPAR binding to uPAATF) (Q03405 23-299): as above

Structure (SMILES): CC1CC(C)CN(c2cc(NCCC(=O)O)c3c4c(onc24)-c2ccccc2C3=O)C1 (stereo not shown) [IPR-763]
- activity in the ELISA at single concentration [1]: strong activity
- IC50 [1, 12]: 20 µM
- concentration-dependent inhibition of uPAR binding to uPAATF (ELISA) [1]: concentration-dependent inhibition
- IC50 estimated from SPR plots, compared with ELISA [2]: nearly identical to those observed in the ELISA
- SPR response with increasing concentration of compound [2]: concentration-dependent decrease in the response

Structure (SMILES): O=C(O)c1cccc(Nc2cc(N3CCCCCC3)c3noc4c3c2C(=O)c2ccccc2-4)c1 [IPR-803, 3-((3-(Azepan-1-yl)-6-oxo-6H-anthra[1,9-cd]isoxazol-5-yl)amino)benzoic acid]
- effect on cell proliferation / cytotoxicity (MDA-MB-231 cells [3]; MDA-MB-231, increasing concentration): concentration dependent inhibition of MDA-MB-231 cell proliferation; also recorded: some cytotoxicity
- IC50 [1]: 10 µM
- activity in the ELISA at single concentration [1]: strong activity
- concentration-dependent inhibition of uPAR binding to uPAATF (ELISA) [1]: concentration-dependent inhibition
- IC50 [2]: 10 µM
- IC50 estimated from SPR plots, compared with ELISA [2]: nearly identical to those observed in the ELISA
- SPR response with increasing concentration of compound [2]: concentration-dependent decrease in the response
- number of cells able to invade through the membrane (MDA-MB-231 cells [4]): concentration-dependent reduction

Structure (SMILES): CC1CC(C)CN(c2cc(Nc3ccccc3C(=O)O)c3c4c(onc24)-c2ccccc2C3=O)C1 (stereo not shown) [IPR-456, 2-((3-(3,5-Dimethylpiperidin-1-yl)-6-oxo-6H-anthra[1,9-cd]isoxazol-5-yl)amino)benzoic acid]
- effect on migration (wound healing) (MDA-MB-231 cells [5]): little effect on migration
- change of polarization with increasing uPAR in the presence of GFD (uPAR [6]): no increase in the polarization was detected
- Ki (uPAR [7]): 0.14 µM
- concentration-dependent displacement of GFD-FAM (uPAR [7]; 0.78 μM to 100 μM): displace GFD-FAM in a concentration-dependent manner
- inhibition / binding in initial FP screen (uPAR [7]; single concentration of 50 μM): highest inhibition
- IC50 [8]: 8 µM
- uPAR immunostaining at the cell surface ([8]; MDA-MB-231): no change in the immunostaining pattern of uPAR
- uPA staining at the cell surface ([8]; MDA-MB-231, compound added 30 min prior to immunostaining): significant concentration-dependent reduction of uPA staining
- toxicity within the timeframe of the invasion experiment (MDA-MB-231 cells [3]; MDA-MB-231, 200 μM): minimal toxicity
- toxicity within the timeframe of the invasion experiment (MDA-MB-231 cells [3]; MDA-MB-231, up to 100 μM): no toxicity
- cytotoxicity in the migration assays (MDA-MB-231 cells [3]; same concentrations and incubation time as migration assays): Neither assay exhibited any cell cytotoxicity
- concentration-dependent inhibition of uPAR binding to uPAATF (ELISA) [1]: complete concentration-dependent inhibition
- effect on migration (Boyden chamber) (MDA-MB-231 cells [9]): blocked migration very weakly
- effect on invasion of cells lacking uPAR [10]: no effect on invasion
- inhibition of invasion (MDA-MB-231 cells [4]; MDA-MB-231): about 60%
- number of cells able to invade through the membrane (MDA-MB-231 cells [4]): concentration-dependent reduction
- effect on cell adhesion (MDA-MB-231 cells [11]; fibronectin-coated wells): no effect on cell adhesion
- effect on cell adhesion (MDA-MB-231 cells [11]; vitronectin-coated wells): no effect on cell adhesion

Structure (SMILES): CC1CCN(c2cc(Nc3ccc(C(=O)O)cc3)c3c4c(onc24)-c2ccccc2C3=O)CC1 [IPR-808]
- activity in the ELISA at single concentration [1]: strong activity
- IC50 [1, 12]: 30 µM
- concentration-dependent inhibition of uPAR binding to uPAATF (ELISA) [1]: concentration-dependent inhibition
